{
  "source": "ChEMBL document CHEMBL1133421",
  "about": "“Novel peptidomimetic hematoregulatory compounds” (2000)",
  "test_system": "Murine stromal cell line",
  "test": "In vitro ability to induce a hematopoietic synergistic factor from a murine stromal cell line at 0.10 ug/mL; Not Detected",
  "type": "functional, cell-based",
  "details": "Mus musculus",
  "outline": "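Murine stromal cell line C6.4 exposed to test compounds at 0.10, 1.0 and 10.0 µg/mL. Stromal supernatants then assayed for induced hematopoietic synergistic factor (HSF) activity in a murine bone marrow CFU-GM colony assay. Reference peptide included in every assay at 1.0 µg/mL as positive control.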",
  "data": [
    {"molecule": "O=C(CCNC(=O)[C@H](CO)NC(=O)c1ccc[nH]1)Nc1ccc(NC(=O)CCNC(=O)[C@H](CO)NC(=O)c2ccc[nH]2)cc1", "values": [
      {"measurement": "HSF release", "value": "Not detected"}
    ]}
  ]
}
